Experimental data published in ChEMBL document CHEMBL3596140, “Bisleuconothine A Induces Autophagosome Formation by Interfering with AKT-mTOR Signaling Pathway” (J Nat Prod, 2015).
Active and inactive are the calls of the source. The calls are words filed in the database; no cut-off is given here.

What was measured:
[1] = system: A549; assay: Cytostatic activity against human A549 cells after 48 hrs by MTT assay; format: functional, cell-based
Outline: (§1)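 A549 cells in medium with 10% FBS and 1% penicillin–streptomycin, exposed to compound for 48 h. MTT (5 mg/mL stock) added at the end of exposure, then 3 h further incubation. Formazan dissolved in DMSO and read at 550 nm (reference 700 nm) as a measure of succinate dehydrogenase activity. IC50 taken from the concentration–response curve. Microscopy used for confirmation.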

[2] = system: A549; assay: Cytotoxicity against human A549 cells assessed as induction of cell death by microscopic analysis; format: functional, cell-based
[3] = system: A549; assay: Induction of apoptosis in human A549 cells assessed as early apoptotic cells at 100 nM after 24 hrs by FITC-annexin V/propidium iodide staining-based flow cytometric analysis relative to control; format: functional
Outline: (§2)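 A549 cells (5 × 10^5 cells/dish) exposed to compound (24 μM, or 100 nM for vinblastine) for 24 h. Cells washed twice with PBS and stained with FITC–annexin V plus propidium iodide in FACS buffer with 0.3% BSA. Quadrant distribution read by flow cytometry against untreated cells.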

[4] = system: A549; assay: Induction of apoptosis in human A549 cells assessed as late apoptotic cells at 100 nM after 24 hrs by FITC-annexin V/propidium iodide staining-based flow cytometric analysis relative to control; format: functional; outline: as §2
[5] = system: A549; assay: Downregulation of Bcl-XL protein expression in human A549 cells at 100 nM after 24 hrs by Western blot analysis; format: functional, cell-based
Outline: (§3)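 Total lysates of A549 cells harvested at 0, 6, 12 and 24 h after exposure to 24 μM test agent or 100 nM vinblastine. Proteins resolved, transferred to PVDF and probed for Bcl-xL, Mcl-1, Bcl-2, Bax-1, Bid, PUMA, Bim, Bik and p53, with antibodies diluted in BlockAce and β-actin as loading reference.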

[6] = system: A549; assay: Downregulation of Mcl-1 protein expression in human A549 cells at 100 nM after 24 hrs by Western blot analysis; format: functional, cell-based; outline: as §3
[7] = system: A549; assay: Downregulation of BimEL protein expression in human A549 cells at 100 nM after 24 hrs by Western blot analysis; format: functional, cell-based; outline: as §3
[8] = system: A549; assay: Upregulation of p53 protein expression in human A549 cells at 100 nM after 24 hrs by Western blot analysis; format: functional, cell-based; outline: as §3
[9] = system: A549; assay: Cytostatic activity against human A549 cells by MTT assay; format: functional, cell-based; outline: as §1
[10] = system: A549; assay: Cytotoxicity against human A549 cells assessed as induction of cell death at 24 uM after 48 hrs by microscopic analysis; format: functional, cell-based
[11] = system: A549; assay: Induction of reactive oxygen species generation in human A549 cells at 6 uM incubated in dark for 1 hr by H2DCFDA dye-based flow cytometric analysis; format: functional, cell-based
Outline: (§4)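 A549 cells (4 × 10^5 cells/dish) preloaded with 20 μM H2DCFDA for 1 h, then exposed to compound (6 or 24 μM) for 1 h in the dark at 37 °C. H2O2 at 100 μM served as positive control. Cells washed, resuspended in FACS buffer with 0.3% BSA, and analysed by flow cytometry for intracellular DCF fluorescence intensity.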

[12] = system: A549; assay: Induction of reactive oxygen species generation in human A549 cells at 24 uM incubated in dark for 1 hr by H2DCFDA dye-based flow cytometric analysis; format: functional, cell-based; outline: as §4
[13] = system: A549; assay: Induction of apoptosis in human A549 cells at 24 uM after 24 hrs by FITC-annexin V/propidium iodide staining-based flow cytometric analysis; format: functional, cell-based; outline: as §2
[14] = system: A549; assay: Effect on Bcl-XL protein expression in human A549 cells at 24 uM after 6 to 24 hrs by Western blot analysis; format: functional, cell-based; outline: as §3
[15] = system: A549; assay: Effect on Mcl-1 protein expression in human A549 cells at 24 uM after 6 to 24 hrs by Western blot analysis; format: functional, cell-based; outline: as §3
[16] = system: A549; assay: Effect on Bcl-2 protein expression in human A549 cells at 24 uM after 6 to 24 hrs by Western blot analysis; format: functional, cell-based; outline: as §3
[17] = system: A549; assay: Effect on Bax-1 protein expression in human A549 cells at 24 uM after 6 to 24 hrs by Western blot analysis; format: functional, cell-based; outline: as §3
[18] = system: A549; assay: Effect on Bid protein expression in human A549 cells at 24 uM after 6 to 24 hrs by Western blot analysis; format: functional, cell-based; outline: as §3
[19] = system: A549; assay: Effect on Puma protein expression in human A549 cells at 24 uM after 6 to 24 hrs by Western blot analysis; format: functional, cell-based; outline: as §3
[20] = system: A549; assay: Effect on BimEL protein expression in human A549 cells at 24 uM after 6 to 24 hrs by Western blot analysis; format: functional, cell-based; outline: as §3
[21] = system: A549; assay: Effect on Bik protein expression in human A549 cells at 24 uM after 6 to 24 hrs by Western blot analysis; format: functional, cell-based; outline: as §3
[22] = system: A549; assay: Effect on p53 protein expression in human A549 cells at 24 uM after 6 to 24 hrs by Western blot analysis; format: functional, cell-based; outline: as §3
[23] = system: A549; assay: Induction of autophagy in human A549 cells assessed as increase in LC3-2 expression at 6 uM by Western blot analysis; format: functional, cell-based; details: TDE = time-dependent effect
Outline: (§5)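 A549 and MCF7 cells exposed to 6 μM compound, with everolimus 5 μM as autophagy positive control. Total lysates harvested at 0, 4, 8, 12 or 24 h. LC3-I and LC3-II (lipidated) levels assessed by Western blot with LC3B antibody.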

[24] = system: MCF7; assay: Induction of autophagy in human MCF7 cells assessed as LC3 lipidation at 6 uM after 4 to 24 hrs by Western blot analysis; format: functional, cell-based; outline: as §5
[25] = system: A549; assay: Prevention of autophagosome degradation in human A549 cells assessed as upregulation of p62 expression at 6 uM after 6 hrs by Western blot analysis; format: functional, cell-based
Outline: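 A549 cells kept in serum-free medium for 1 h, then exposed to 6 μM compound or 5 μM everolimus, with or without bafilomycin A1 (400 nM), for 6 h. LC3 and p62 levels in lysates assessed by Western blot to follow autophagic flux.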

[26] = system: A549; assay: Induction of autophagic punctation in human A549 cells assessed as increase of puncta with LC3 at 6 uM after 6 hrs by immunofluorescence staining-based microscopic analysis relative to control; format: functional, cell-based
Outline: (§6)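 A549 cells on chamber slides placed in serum-free medium for 1 h, then exposed for 6 h to 6 μM compound, 5 μM everolimus or 400 nM bafilomycin A1. Fixed in ice-cold methanol for 15 min at −20 °C and blocked. Stained for LC3B, LAMP2 and p62 with Alexa Fluor 488/546/647 secondaries, mounted with DAPI, and puncta assessed by fluorescence microscopy.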

[27] = system: A549; assay: Induction of autophagic punctation in human A549 cells assessed as increase of puncta with p62 at 6 uM after 6 hrs by immunofluorescence staining-based microscopic analysis relative to control; format: functional, cell-based; outline: as §6
[28] = system: A549; assay: Effect on localization of lysosome puncta with LAMP2 in human A549 cells at 6 uM after 6 hrs by immunofluorescence staining-based microscopic analysis relative to control; format: functional, cell-based; outline: as §6
[29] = target: Serine/threonine-protein kinase mTOR (Homo sapiens) (UniProt P42345); assay: Effect on mTOR phosphorylation at ser2448 in human A549 cells at 6 uM after 3 to 24 hrs by Western blot analysis; format: cell-based
Outline: (§7)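 A549 total lysates harvested 3, 6, 12 or 24 h after exposure to 6 μM compound or 5 μM everolimus. Western blot on PVDF with antibodies to phospho-mTOR Ser2448, phospho-AKT Thr308 and Ser473, phospho-p70S6K Thr389, phospho-PDK1 Ser241 and PRAS40 Thr246, alongside total proteins and β-actin.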

[30] = target: Serine/threonine-protein kinase mTOR (Homo sapiens) (UniProt P42345); assay: Inhibition of mTOR in human A549 cells assessed as downregulation of p70S6K phosphorylation at thr389 at 6 uM after 3 to 24 hrs by Western blot analysis; format: cell-based; outline: as §7
[31] = system: A549; assay: Inhibition of AKT in human A549 cells assessed as downregulation of PRAS40 phosphorylation at thr246 at 6 uM after 3 to 12 hrs by Western blot analysis; format: cell-based; outline: as §7
[32] = system: A549; assay: Inhibition of AKT phosphorylation at thr308 in human A549 cells at 6 uM after 3 to 24 hrs by Western blot analysis; format: cell-based; outline: as §7
[33] = system: A549; assay: Inhibition of AKT phosphorylation at Ser473 in human A549 cells at 6 uM after 3 to 6 hrs by Western blot analysis; format: cell-based; outline: as §7
[34] = target: T1, 3-phosphoinositide-dependent protein kinase 1 (Homo sapiens) (UniProt O15530); assay: Effect on PDK1 phosphorylation at Ser241 in human A549 cells at 6 uM after 3 to 24 hrs by Western blot analysis; format: cell-based; outline: as §7
T1 sequence (whole entry): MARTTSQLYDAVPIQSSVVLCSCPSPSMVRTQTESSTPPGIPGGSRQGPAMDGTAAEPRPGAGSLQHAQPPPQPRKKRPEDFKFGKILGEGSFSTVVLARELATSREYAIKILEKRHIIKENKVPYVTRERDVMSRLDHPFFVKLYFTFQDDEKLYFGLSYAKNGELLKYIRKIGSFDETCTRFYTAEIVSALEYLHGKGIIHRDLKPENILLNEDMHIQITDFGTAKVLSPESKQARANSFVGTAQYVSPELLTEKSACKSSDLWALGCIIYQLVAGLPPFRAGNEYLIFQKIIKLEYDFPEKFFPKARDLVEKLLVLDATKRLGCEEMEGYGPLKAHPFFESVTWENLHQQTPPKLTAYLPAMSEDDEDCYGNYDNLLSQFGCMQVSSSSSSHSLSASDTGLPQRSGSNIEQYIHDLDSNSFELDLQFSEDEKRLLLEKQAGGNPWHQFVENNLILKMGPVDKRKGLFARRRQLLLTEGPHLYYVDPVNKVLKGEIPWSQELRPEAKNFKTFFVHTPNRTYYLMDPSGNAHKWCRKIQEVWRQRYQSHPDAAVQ

[35] = system: A549; assay: Effect on morphological changes in lysosome puncta in human A549 cells at 6 uM after 6 hrs by immunofluorescence staining-based microscopic analysis relative to control; format: functional, cell-based; outline: as §6
[36] = system: A549; assay: Induction of autophagy in human A549 cells assessed as increase in LC3-2 expression at 6 uM after 4 to 24 hrs by Western blot analysis

CC[C@]1(O)C[C@@H]2CN(CCc3c([nH]c4ccccc34)[C@@](C(=O)OC)(c3cc4c(cc3OC)N(C)[C@H]3[C@@](O)(C(=O)OC)[C@H](OC(C)=O)[C@]5(CC)C=CCN6CC[C@]43[C@@H]65)C2)C1 [VINBLASTINE]
Activity [1]: Dose-dependent effect | Activity [2]: Active | Activity [3]: 30% | Activity [4]: 30% | Activity [5]: Active | Activity [6]: Active | Activity [7]: Active | Activity [8]: Active

CC[C@@]12CCCN3CCc4c(n(c5ccccc45)[C@H](c4ccc(O)c5c4N[C@@H]4CC[C@@]6(CC)CCCN7CC[C@@]54[C@H]76)C1)[C@H]32 [BISLEUCONOTHINE A]
Activity [9]: Dose-dependent effect | IC50 [9]: 8 µM | Activity [10]: Active | Activity [11]: inactive | Activity [12]: Active | Activity [13]: inactive | Activity [14]: inactive | Activity [15]: inactive | Activity [16]: inactive | Activity [17]: inactive | Activity [18]: inactive | Activity [19]: inactive | Activity [20]: inactive | Activity [21]: inactive | Activity [22]: inactive | Activity [23]: tde | Activity [24]: Active | Activity [25]: Active | Activity [26]: Active | Activity [27]: Active | Activity [28]: Active | Activity [29]: inactive | inhibition [30]: Active | inhibition [31]: Active | inhibition [32]: Active | inhibition [33]: Active | Activity [34]: inactive | Activity [35]: Active | Activity [36]: Active
